Hits are enriched below; roughly 3.7% of the tested compounds scored in any of these assays.
FGF22 binding – FGF22 (human) thermal shift binding; activity (Tm shift, normalised), % at 9.99 µM; recombinant FGF22 thermal shift, SYPRO orange fluorescence; percent of sucrose octasulfate shift, DMSO zero; hit rate 1.5% among 340,000; AID 651658;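 active = mean Tm shift, scaled 0 neutral to 100 positive control, at about 1.3% or above, every replicate too, limit read from the data; inconclusive = no clear call, values can overlap the other calls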
CFTR F508del cor – CFTR F508del correction in bronchial cells | CFBE cells, YFP halide quenching; stimulated with forskolin plus potentiator P3; % fluorescence drop versus neutral controls | activity (quench increase), % at 7.58 µM | hit rate 0.36% among 350,000 | AID 720511;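 active = mean added fluorescence quench of at least 8% versus neutral control, with both replicates also reaching 8%; inconclusive = only one of the mean or replicate conditions met; inactive = mean below 8% and not both replicates reaching 8%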;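 note: cells transiently co-express mutant CFTR-F508del with the halide-sensitive YFP; corrector assay measuring rescue of mutant channel to the surface after 24 h compound exposure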
E-selectin induc – induces E-selectin expression in human endothelial cells. HUVEC E-selectin immunofluorescence imaging; normalized: neutral wells 0, TNF-alpha wells 100. hit rate 0.37% among 260,000. AID 686992. activation, % at 7.58 µM;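 active = mean E-selectin-positive cell signal at least 10% of the positive control, reached in at least 60% of replicates, without over 20% cell loss; inconclusive = no rule given, readout overlaps actives, possibly toxicity-flagged; inactive = the rest, including those meeting only one limit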
Target sequence (P16581 whole entry, looked up): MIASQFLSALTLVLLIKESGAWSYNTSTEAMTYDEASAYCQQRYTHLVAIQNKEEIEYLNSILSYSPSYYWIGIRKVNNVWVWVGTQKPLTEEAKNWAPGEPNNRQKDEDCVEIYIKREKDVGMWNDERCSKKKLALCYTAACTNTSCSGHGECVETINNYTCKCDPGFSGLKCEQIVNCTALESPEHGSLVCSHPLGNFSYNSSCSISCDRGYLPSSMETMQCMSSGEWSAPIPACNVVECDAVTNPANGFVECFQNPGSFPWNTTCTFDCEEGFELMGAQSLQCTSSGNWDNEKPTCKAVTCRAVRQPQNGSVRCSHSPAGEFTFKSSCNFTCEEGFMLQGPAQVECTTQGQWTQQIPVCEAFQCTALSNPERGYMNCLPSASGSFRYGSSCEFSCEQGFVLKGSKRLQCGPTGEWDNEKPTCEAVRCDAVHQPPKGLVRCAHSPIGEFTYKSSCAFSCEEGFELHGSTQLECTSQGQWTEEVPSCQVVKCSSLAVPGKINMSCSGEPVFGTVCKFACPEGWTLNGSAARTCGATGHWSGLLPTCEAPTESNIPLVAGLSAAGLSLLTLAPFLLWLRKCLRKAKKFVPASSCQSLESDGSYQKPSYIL
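System: HUVEC, human umbilical vein endothelial cells; quantity: 3,000 cells/well; buffer or medium: EGM-2 medium, gelatin-coated wells; dosing: single-point compound dose; detection: immunofluorescence imaging; evaluation: % PE-positive cells; benchmarks: TNF-alpha, DMSO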
DENV2 CPE rescue – DENV2-induced cell death inhibition | hit rate 1.7% among 350,000 | DENV2-infected cells, cytopathic effect rescue, plate reader | CPE inhibition, % at 9.99 µM | AID 651640; in the data active = CPE inhibition above about 20%, passing the limit was not always enough; inconclusive = no clear call, values can overlap the other calls; tested in BHK-21 cells;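 note: 0% = median of neutral control wells and 100% = median of positive control wells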
ERAP1 HTS inh – blocks human ERAP1 aminopeptidase activity; hit rate 0.15% among 340,000; Q9NZ08; recombinant ERAP1, Leu-AMC fluorescence, 60 min; inhibition, % at 10.7 µM;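 active = mean replicate inhibition of at least 30%, or all replicates individually reaching that 30% level; inactive = mean below 30% and not every replicate reaching it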;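 note: 0% = neutral control wells and 100% = L-leucinethiol positive control wells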
An asterisk follows results filed as active; ? = inconclusive; · = not tested or not shown; ! = not active in a repeat.

SMILES	FGF22 binding	CFTR F508del cor	E-selectin induc	DENV2 CPE rescue	ERAP1 HTS inh
CN1CCCCN2[C@H](CO)[C@@H](c3ccc(-c4ccc(F)cc4)cc3)[C@@H]2C1	0.6	-0.5	-0.2	60.8*	0.2
CC/C(=N\NC(=O)c1ccc2c(c1)OCO2)c1ccccc1	0.0	-2.0	1.1	33.1*	4.7
C[C@H]1CCCCO[C@H](CN(C)C(=O)Nc2ccccc2)[C@@H](C)CN([C@@H](C)CO)C(=O)c2cc(NS(=O)(=O)c3ccc(Cl)cc3)ccc2O1	-0.7	1.0	·	-1.6	1.7
CC(C)CN(CCCNC(=O)CN1C(=O)CSc2ccc(S(=O)(=O)N3CCOCC3)cc21)CC(C)C	·	10.3*	-2.6	-0.3	-3.5
C[C@@H]1CCCCO[C@H](CN(C)S(=O)(=O)c2ccccc2)[C@@H](C)CN([C@@H](C)CO)C(=O)c2cc(NC(=O)Nc3ccc(F)cc3)ccc2O1	0.0	-3.8	0.2	-3.6	0.0
O=C(Nc1nc(-c2cc3ccccc3o2)cs1)c1ccc(S(=O)(=O)N2CCCC2)cc1	42.9*	4.8	-0.1	-2.4	1.9
COCCN(C(=O)CCc1nnc(CCc2c[nH]c3ccccc23)o1)C(C)C	43.7*	1.6	·	-3.5	-1.9
Cc1ccc(-c2ccc([C@H]3[C@H](CO)N4C(=O)CN(C(=O)c5ccc(F)cc5)C[C@@H]34)cc2)cc1	1.0	3.2	-0.5	-5.5	3.8
C[C@H]1CN([C@@H](C)CO)C(=O)c2cc(-c3ccccc3)cnc2O[C@H]1CN(C)C(=O)c1cccc(F)c1	·	-0.9	-0.2	·	·
COc1ccc(-c2csc(C(C)(NC(C)=O)c3ccc(OC)cc3)n2)cc1 (stereo unspecified)	-0.2	0.9	-0.3	5.0	-2.4
C[C@@H]1CCCCO[C@@H](CN(C)Cc2ccccc2)[C@H](C)CN([C@H](C)CO)C(=O)c2cc(NC(=O)c3ccccc3)ccc2O1	0.0	-0.6	·	23.6*	·
COCCN1C(=O)CN(S(C)(=O)=O)CC1(C)C(=O)Nc1ccc2c(c1)OCCO2 (stereo unspecified)	0.1	-1.0	-0.2	33.2*	-1.6
Cc1ccc(NCC(=O)N/N=C/c2cc(O)ccc2[N+](=O)[O-])cc1	43.0*	-2.0	·	7.0	5.2
O=C(O)c1ccc(Sc2ccccn2)c([N+](=O)[O-])c1	0.1	3.2	·	4.7	1.0
C[C@H](CO)N1C[C@H](C)[C@@H](CN(C)S(=O)(=O)c2ccc(Cl)cc2)OCCCC[C@H](C)Oc2ccc(NC(=O)Nc3ccc(C(F)(F)F)cc3)cc2C1=O	0.4	5.1	0.5	36.5*	·
Cc1nc(N(C)C)c2sc(=S)n(C)c2n1	-0.2	-2.1	·	37.6*	0.9
CC(C)CC#Cc1cnc2c(c1)C(=O)N([C@H](C)CO)C[C@H](C)[C@H](CN(C)C(=O)c1ccc(F)cc1)O2	-0.2	1.2	0.8	4.5	-3.3
COc1ccccc1S(=O)(=O)N(C)C[C@H]1OCc2ccccc2-c2ccccc2C(=O)N([C@H](C)CO)C[C@@H]1C	-0.3	0.7	0.1	1.2	-2.8
CNC(=O)C[C@H]1CC[C@H]2[C@H](COc3ccc(NC(=O)Nc4cc(C)cc(C)c4)cc3C(=O)N2C)O1	-0.1	1.4	0.0	46.2*	0.1
Cc1noc(C)c1NC(=O)Nc1ccc2c(c1)CC(=O)N([C@@H](C)CO)C[C@@H](C)[C@H](CN(C)S(=O)(=O)c1ccccc1)O2	0.6	-0.7	?	6.5	7.6
COCC#Cc1ccc2c(c1)O[C@H](CN(C)C(=O)Nc1ccccc1F)[C@@H](C)CN([C@@H](C)CO)S2(=O)=O	0.7	1.1	0.2	-4.5	6.2
CNc1cccc2c1C(=O)c1ccccc1C2=O	-0.2	·	·	-8.6	-2.1
O=C(CCn1c(=S)oc2ccccc21)Nc1ccccc1F	44.1*	-2.7	·	7.1	-0.4
C[C@@H]1CN([C@@H](C)CO)C(=O)c2cc(NC(=O)NC3CCCCC3)ccc2O[C@H]1CN(C)C(=O)Nc1ccccc1	-0.3	2.1	-0.2	7.1	0.4
CN(C)c1ccc2c(c1)[C@@H]1C[C@@H](CC(=O)NCc3ccc(Cl)cc3)O[C@H](CO)[C@@H]1O2	-1.3	7.3	2.8	-4.7	-6.2
SMILES	FGF22 binding	CFTR F508del cor	E-selectin induc	DENV2 CPE rescue	ERAP1 HTS inh
CN1CCN(C(=O)c2ccc(-n3cccn3)nc2)CC1	43.4*	-1.3	-0.2	-8.1	-6.1
Cc1c(C(=O)N2CCCC2)oc2ccc(Br)cc12	0.0	-2.4	·	53.2*	3.0
CCOC(=O)c1[nH]c(C)c(C(=O)OCC)c1C	0.4	1.1	-0.4	-2.1	·
O=C(NCCc1ccc(Cl)cc1Cl)c1ccc2nc[nH]c2c1	-0.1	5.5	·	-1.7	1.2
CCC12CN3CC(CC)(CN(C1)C3c1ccc([N+](=O)[O-])o1)C2=O (stereo unspecified)	43.3*	-0.1	·	4.8	4.8
COc1cccc2cccc(/C=N/n3cnnc3)c12	42.9*	-1.0	·	3.3	1.7
CO[C@H](C(=O)N(C)C[C@@H]1OCc2ccccc2-c2c(n(C)c3ccccc23)C(=O)N([C@@H](C)CO)C[C@@H]1C)c1ccccc1	-0.2	1.4	-2.5	-1.8	2.1
CNC(=O)C[C@@H]1C(=O)N(Cc2ccccc2)CC1(C)C	0.1	4.8	0.0	-6.0	-0.5
COc1cc(NC(=O)N2CCNC2=O)cc(C(=O)Nc2cccc(C(F)(F)F)c2)c1	0.1	8.0*	2.0	-12.2	-4.8
CCCCc1nc(SCCN2CCOCC2)c2c(=O)n(C)c(=O)n(C)c2n1	43.0*	-0.8	·	-3.4	1.8
C[C@@H]1CN([C@H](C)CO)C(=O)Cc2cc(NS(=O)(=O)c3ccccc3)ccc2O[C@H]1CN(C)Cc1ccc(C(F)(F)F)cc1	-0.4	2.2	1.9	12.3	-1.6
CCc1nc(N)nc(N)c1-c1ccc(Cl)c([N+](=O)[O-])c1	-0.2	9.1*	0.0	-2.2	-2.0
CC(C)(C)OC(=O)[C@H](Cc1ccccc1)NC(=O)c1nc[nH]c1C(=O)NCc1ccccc1	0.3	0.6	0.0	·	4.5
COc1ccc(N2CCN(C(=O)c3nc4nc(C)cc(C)n4n3)CC2)cc1	0.4	3.7	0.9	9.7	-2.6
C[C@H](CO)N1C[C@H](C)[C@H](CN(C)C(=O)NC2CCCCC2)Oc2ccc(NC(=O)CCN3CCOCC3)cc2C1=O	0.0	-3.3	11.5	4.6	1.3
Cc1cc(C)cc(NC(=O)Cc2ccc(NC3=NC4CS(=O)(=O)CC4S3)cc2)c1 (stereo unspecified)	-0.1	2.1	51.0*	-1.3	5.9
C=CCNC(=O)COc1ccc(S(=O)(=O)N2CCCC2)cc1	0.1	-1.3	·	-1.6	4.3

Bioassay records as filed in PubChem.
